Experiments:
CAKI-1 = assay: Growth inhibition of human CAKI-1 cells after 48 hrs; type: functional; details: CAKI-1, 48 h
Procedure, shortened: (§1)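 NCI-60 human tumour cell line panel screen run at the US National Cancer Institute under its standard cytotoxicity protocol. It covers leukaemia, NSCLC, colon, CNS, melanoma, ovarian, renal, prostate and breast lines. An initial single-dose test was followed by five-dose testing with 48 h compound exposure.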

[1] = Growth inhibition of human RPMI8226 cells after 48 hrs; type: functional; details: RPMI-8226, 48 h; procedure, shortened: as §1
T47D = assay: Growth inhibition of human T47D cells after 48 hrs; type: functional
Procedure, shortened: (§2)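 Run by the NCI 58-cell-line screen under its standard cytotoxicity protocol. Compounds were first tested at a single dose, then at five doses. Cells were exposed to compound for 48 h.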

Staphylococcus aureus = assay: Antimicrobial activity against Staphylococcus aureus assessed as inhibition at 20 ug/6 mm disk after 1 to 2 days by agar diffusion assay; type: functional
Procedure, shortened: (§3)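 Standard agar diffusion: 6-mm paper disks loaded with 20 µg of compound were placed on inoculated plates. Inhibition-zone diameter (mm) was read after 1 and 2 days of growth.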

SF-268 = assay: Growth inhibition of human SF268 cells after 48 hrs; type: functional; details: SF-268, 48 h; procedure, shortened: as §1
KM12 = assay: Growth inhibition of human KM12 cells after 48 hrs; type: functional; details: KM12, 48 h; procedure, shortened: as §1
Escherichia coli = assay: Antimicrobial activity against Escherichia coli tolC assessed as inhibition at 20 ug/6 mm disk after 1 to 2 days by agar diffusion assay; type: functional; procedure, shortened: as §3
[2] = Octanol-water partition coefficient, log P of the compound by HPLC analysis; type: physicochemical
Procedure, shortened: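 Lipophilicity was measured by reversed-phase HPLC on a Nucleosil C18 column with isocratic water/methanol (3:1) at 0.5 ml/min and UV detection at 230 and 245 nm. Dead time was set with thiourea (t0 0.728 min). Retention factor was k = (tR − t0)/t0, and log P came from a calibration against at least six reference compounds.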

[3] = Growth inhibition of human SF539 cells after 48 hrs; type: functional; details: SF-539, 48 h; procedure, shortened: as §1
SK-MEL-5 = assay: Growth inhibition of human SK-MEL-5 cells after 48 hrs; type: functional; details: SK-MEL-5, 48 h; procedure, shortened: as §2
Saccharomyces cerevisiae = assay: Antimicrobial activity against Saccharomyces cerevisiae assessed as inhibition at 20 ug/6 mm disk after 1 to 2 days by agar diffusion assay; type: functional; procedure, shortened: as §3
MCF7 [4] = assay: Cytotoxicity against human MCF7 cells assessed as cell viability after 24 hrs incubation by MTT assay; type: functional, cell-based; details: MCF7, 24 h
Procedure, shortened: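 Cell lines came from DSMZ; primary human fibroblasts served as non-cancer controls. Cells were grown in medium with 10% FCS, seeded at 50,000 cells/ml, and grown 2 days at 37 °C, 10% CO2. Serial dilutions were then added for 24 h. MTT (final 0.5 mg/ml) was added for 2 h. Formazan was pelleted, PBS-washed, dissolved in isopropanol/0.4% HCl and read at 590 nm. Two parallel experiments were run. IC50 was taken as the concentration giving 50% of untreated-control absorbance.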

[5] = Growth inhibition of human LOXIMVI cells after 48 hrs; type: functional; details: LOX IMVI; procedure, shortened: as §1
SNB-75 = assay: Growth inhibition of human SNB75 cells after 48 hrs; type: functional; details: SNB-75, 48 h; procedure, shortened: as §2
[6] = Growth inhibition of human NCI-ADR-RES cells after 48 hrs; type: functional; procedure, shortened: as §1
SK-OV-3 = assay: Growth inhibition of human SKOV3 cells after 48 hrs; type: functional; details: SK-OV-3, 48 h; procedure, shortened: as §2
Malme-3M = assay: Growth inhibition of human MALME-3M cells after 48 hrs; type: functional; procedure, shortened: as §1
HT-29 = assay: Growth inhibition of human HT-29 cells after 48 hrs; type: functional; details: HT-29, 48 h; procedure, shortened: as §1
[7] = Growth inhibition of human BT549 cells after 48 hrs; type: functional; details: BT-549, 48 h; procedure, shortened: as §1
[8] = Growth inhibition of human OVCAR8 cells after 48 hrs; type: functional; details: OVCAR-8, 48 h; procedure, shortened: as §1
[9] = Growth inhibition of human EKVX cells after 48 hrs; type: functional; procedure, shortened: as §1
[10] = Growth inhibition of human Hs 578T cells after 48 hrs; type: functional; procedure, shortened: as §1
786-0 = assay: Growth inhibition of human 786-0 cells after 48 hrs; type: functional; details: 786-0, 48 h; procedure, shortened: as §1
[11] = Growth inhibition of human OVCAR4 cells after 48 hrs; type: functional; details: OVCAR-4, 48 h; procedure, shortened: as §1
[12] = Growth inhibition of human MOLT4 cells after 48 hrs; type: functional; details: MOLT-4, 48 h; procedure, shortened: as §1
SNB-19 = assay: Growth inhibition of human SNB19 cells after 48 hrs; type: functional; details: SNB-19, 48 h; procedure, shortened: as §2
DU-145 = assay: Growth inhibition of human DU145 cells after 48 hrs; type: functional; details: DU-145, 48 h; procedure, shortened: as §1
MCF7 [13] = assay: Growth inhibition of human MCF7 cells after 48 hrs; type: functional; details: MCF7, 48 h; procedure, shortened: as §1
ACHN = assay: Growth inhibition of human ACHN cells after 48 hrs; type: functional; procedure, shortened: as §1
SK-MEL-28 = assay: Growth inhibition of human SK-MEL-28 cells after 48 hrs; type: functional; details: SK-MEL-28, 48 h; procedure, shortened: as §1
MDA-MB-435 = assay: Growth inhibition of human MDA-MB-435 cells after 48 hrs; type: functional; details: MDA-MB-435, 48 h; procedure, shortened: as §1
[14] = read-out: pLC50 (the source's name) (converted)

COc1ccc(N(CC(=O)NCCC[Te]c2ccccc2)C(=O)CNC(=O)OC(C)(C)C)cc1
GI50 (CAKI-1): 2.09 µM
LC50 (CAKI-1): > 100 µM
TGI (CAKI-1; read-out: pTGI (converted)): 5.62 µM
GI50 [1]: 2.4 µM
CC50 [1, 14]: > 100 µM
TGI ([1]; read-out: pTGI (converted)): 7.24 µM
GI50 (T47D): 11.2 µM
LC50 (T47D): > 100 µM
TGI (T47D; read-out: pTGI (converted)): 40.7 µM
diameter of the inhibition zone (DIZ) (Staphylococcus aureus): 10 mm
GI50 (SF-268): 2.69 µM
CC50 (SF-268; [14]): 100 µM
TGI (SF-268; read-out: pTGI (converted)): 7.59 µM
GI50 (KM12): 3.31 µM
CC50 (KM12; [14]): 43.7 µM
TGI (KM12; read-out: pTGI (converted)): 11.5 µM
diameter of the inhibition zone (DIZ) (Escherichia coli): 12 mm
logP [2]: 4.2
GI50 [3]: 2.14 µM
CC50 [3, 14]: 15.8 µM
TGI ([3]; read-out: pTGI (converted)): 4.79 µM
GI50 (SK-MEL-5): 3.16 µM
CC50 (SK-MEL-5; [14]): 34.7 µM
TGI (SK-MEL-5; read-out: pTGI (converted)): 9.12 µM
diameter of the inhibition zone (DIZ) (Saccharomyces cerevisiae): 0 mm
IC50 (MCF7 [4]): 5 µM
GI50 [5]: 2.34 µM
LC50 [5]: 34.7 µM
TGI ([5]; read-out: pTGI (converted)): 5.75 µM
GI50 (SNB-75): 6.61 µM
CC50 (SNB-75; [14]): 36.3 µM
TGI (SNB-75; read-out: pTGI (converted)): 7.41 µM
GI50 [6]: 2.88 µM
LC50 [6]: > 100 µM
TGI ([6]; read-out: pTGI (converted)): 7.24 µM
GI50 (SK-OV-3): 2.34 µM
CC50 (SK-OV-3; [14]): 10 µM
TGI (SK-OV-3; read-out: pTGI (converted)): 4.79 µM
GI50 (Malme-3M): 15.8 µM
CC50 (Malme-3M; [14]): 69.2 µM
TGI (Malme-3M; read-out: pTGI (converted)): 33.1 µM
GI50 (HT-29): 3.8 µM
CC50 (HT-29; [14]): > 100 µM
TGI (HT-29; read-out: pTGI (converted)): 13.8 µM
GI50 [7]: 1.7 µM
LC50 (concentration killing 50% of cells) [7]: > 100 µM
TGI ([7]; read-out: pTGI (converted)): 4.9 µM
GI50 [8]: 2.4 µM
LC50 [8]: > 100 µM
TGI ([8]; read-out: pTGI (converted)): 6.92 µM
GI50 [9]: 0.324 µM
CC50 [9, 14]: > 100 µM
TGI ([9]; read-out: pTGI (converted)): 2.34 µM
GI50 [10]: 2.75 µM
LC50 [10]: > 100 µM
TGI ([10]; read-out: pTGI (converted)): 7.24 µM
GI50 (786-0): 3.72 µM
LC50 (786-0): 56.2 µM
TGI (786-0; read-out: pTGI (converted)): 12.9 µM
GI50 [11]: 22.4 µM
LC50 [11]: > 100 µM
TGI ([11]; read-out: pTGI (converted)): > 100 µM
GI50 [12]: 3.09 µM
CC50 [12, 14]: > 100 µM
TGI ([12]; read-out: pTGI (converted)): 10 µM
GI50 (SNB-19): 8.71 µM
CC50 (SNB-19; [14]): > 100 µM
TGI (SNB-19; read-out: pTGI (converted)): 9.55 µM
GI50 (DU-145): 2.88 µM
LC50 (DU-145): 30.9 µM
TGI (DU-145; read-out: pTGI (converted)): 7.59 µM
GI50 (MCF7 [13]): 2.57 µM
LC50 (concentration killing 50% of cells) (MCF7 [13]): 37.2 µM
TGI (MCF7 [13]; read-out: pTGI (converted)): 7.59 µM
GI50 (ACHN): 1.55 µM
LC50 (ACHN): > 100 µM
TGI (ACHN; read-out: pTGI (converted)): 8.71 µM
GI50 (SK-MEL-28): 3.09 µM
CC50 (SK-MEL-28; [14]): 36.3 µM
TGI (SK-MEL-28; read-out: pTGI (converted)): 10 µM
GI50 (MDA-MB-435): 3.31 µM
CC50 (MDA-MB-435; [14]): 51.3 µM
TGI (MDA-MB-435; read-out: pTGI (converted)): 13.5 µM
